The results in this text go back to ChEMBL document CHEMBL4513216, “Probing the Open Global Health Chemical Diversity Library for Multistage-Active Starting Points for Next-Generation Antimalarials” (ACS Infect Dis, 2020).

Each structure is given as a SMILES string.

The series in a line: Toxicity liver stage against HepG2, at 10uM. Also on record: test concentration 10 uM, cell line HepG2-A16-CD81EGFP. The format is cell-based. The note with it: human, HepG2-A16-CD81EGFP cells; read-out: INHIBITION
The procedure, abridged: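 Uninfected HepG2-A16-CD81EGFP cells, 3 × 10^3 per well, 1536-well, plated on prespotted compound at 10 μM final, parasite-free screening media added to match infected plates; puromycin 10 μM positive, DMSO 0.5% negative; run in parallel with 48 h PbLuc assay at 37 °C, 5% CO2; viability by CellTiter-Glo luminescence, normalized to controls.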
Take `CCS(=O)(=O)N1Cc2[nH]nc(COCc3cccnc3)c2C1`: the cytotoxicity at 10 µM was 11.9%.

As to `O=S(=O)(c1ccc(F)cc1F)N1CCCCC1c1nnc2n1CCCC2` (stereo unspecified), the cytotoxicity at 10 µM came out at 2.22%.

As for `CC(C)c1nc(-c2cc(C(=O)N3CCN(C)CC3)c3ccccn23)cs1`, the cytotoxicity at 10 µM is 5.77%.

Consider `Cc1nc(CN2CCOC3(CCCC3)C2)oc1C`, for which the cytotoxicity at 10 µM is 4.56%.

Regarding `Cc1csc(NC(=O)[C@@H]2C[C@H]3[C@H](CCN3c3ncccn3)O2)n1`, the cytotoxicity at 10 µM was -13.8%.

In the case of `O=C([C@H]1CCCO1)N1CCCC2(COCCN(c3ccccc3)C2)C1` (stereo partly specified), the cytotoxicity at 10 µM was 13.9%.

For `COc1ccccc1OC1(C(=O)O)CCN(c2ncccc2F)CC1`, the cytotoxicity at 10 µM was -12.9%.

Take `Cc1nccnc1C1CCN(C(=O)C(C)C)CC1`: the cytotoxicity at 10 µM came out at 3.25%.

On to `O=C1CC2(CCSC2)C(=O)N1Cc1ncc(-c2ccccc2)o1` (stereo unspecified), for which the cytotoxicity at 10 µM was 14.4%.

Take `Nc1cc(C(=O)NCC2CCN(Cc3ccncc3F)C2)ccn1` (stereo unspecified): the cytotoxicity at 10 µM is -24.2%.

For the compound `CC(C)n1nc2c(cc1=O)CN(c1nc3ccccc3s1)CC2`, the cytotoxicity at 10 µM is -1.99%.

`O=C(NCC1(CO)CC1)c1ccccc1C(F)(F)F`: the cytotoxicity at 10 µM came out at 4%.

`Cc1nc(CN2CCN(c3ccc(SC(C)C)nn3)CC2)cs1`: the cytotoxicity at 10 µM turned out to be 5.71%.

Take `O=C(O)C1(Cc2cccc(-c3cccs3)c2)CCCNC1` (stereo unspecified): the cytotoxicity at 10 µM was 4.43%.

Regarding `CC(=O)N[C@@H]1CN(C(=O)Cc2coc3cc(C)ccc23)C[C@H]1O`, the cytotoxicity at 10 µM amounted to 5.84%.

For `CNc1cc(N2CCCC2CNCc2cscn2)ncn1` (stereo unspecified), the cytotoxicity at 10 µM was -0.426%.

Consider `O=C(O)Cn1nc(C2CC2)c2c(-c3cccs3)ccnc21`, for which the cytotoxicity at 10 µM is -11.6%.

Take `O=C(Cc1cccs1)N1CCn2cc(Cn3cccn3)nc2C1`: the cytotoxicity at 10 µM was -77.9%.

With `CC(Cn1cccn1)NC(=O)NCCc1cccs1` (stereo unspecified), the cytotoxicity at 10 µM was -15.3%.

For `C[C@@H]1CN(C(=O)C2CCS(=O)(=O)CC2)CC[C@@]1(O)C1CCOCC1`, the cytotoxicity at 10 µM is -9.34%.

`CN1CCCC1CCNC(=O)c1ccccc1-n1cc(CN)cn1` (stereo unspecified): the cytotoxicity at 10 µM is 3.44%.

Take `Cn1cc(CN2CCCCC2c2ccc(-c3cccc(F)c3)nc2)cn1` (stereo unspecified): the cytotoxicity at 10 µM was found to be 6.77%.

`NC(=O)CCn1ccc(NC(=O)C2(c3ccc(F)cc3)CCC2)n1`: the cytotoxicity at 10 µM is -1.03%.

Take `O=C(c1cccc(C2CCNC2)c1)N1CCC(c2ccncc2)CC1` (stereo unspecified): the cytotoxicity at 10 µM is -1.12%.

`CN(C)CCN(CC1CCCO1)S(=O)(=O)NCc1ccccc1` (stereo unspecified): the cytotoxicity at 10 µM worked out at 0.666%.

For the compound `CCN(C(=O)NCCc1ccccc1Cl)C(C)CS(C)(=O)=O` (stereo unspecified), the cytotoxicity at 10 µM amounted to 8.83%.

For the compound `O=C(c1ccc(Oc2cccnc2)cc1)N1CCN(CCO)CC1`, the cytotoxicity at 10 µM is -41.5%.

On to `Cc1cccc2c1nc1n2[C@@H](CNC(=O)c2ccccn2)COC1`, for which the cytotoxicity at 10 µM is 6.49%.

`CN(Cc1nnc(C2CC2)o1)Cc1ccccc1N1CCOCC1`: the cytotoxicity at 10 µM was -7.83%.

Take `COc1c(F)cc(CN2CCCC3(CC2)CNC(=O)O3)cc1Cl` (stereo unspecified): the cytotoxicity at 10 µM came out at 0.465%.

Regarding `Cc1nnc2n1CCN(C(=O)c1cc(Cl)c[nH]1)C2`, the cytotoxicity at 10 µM is -5.87%.

For the compound `Cc1cc(C)c(CNC(=O)NCCc2cccnc2)c(=O)[nH]1`, the cytotoxicity at 10 µM is -53.3%.

Take `Fc1cnc(N2CC[C@@H]3O[C@@H](COCc4ccccn4)CC[C@@H]32)nc1`: the cytotoxicity at 10 µM is 1.9%.

In the case of `COCCCNC(=O)CN1CCSC(c2ccccc2)C1` (stereo unspecified), the cytotoxicity at 10 µM was determined as 13.5%.

For the compound `Cn1cc(N2C(=O)CC[C@@H]3[C@H]2CCN3Cc2cccc(C#N)c2)cn1`, the cytotoxicity at 10 µM worked out at 8.51%.

Regarding `CS(=O)(=O)c1cccc(C(N)c2ccc(F)c(F)c2)c1` (stereo unspecified), the cytotoxicity at 10 µM is 6.62%.

Turning to `CC(=O)Nc1ccc(CNC(=O)CNCc2nnc(C)o2)cc1`, the cytotoxicity at 10 µM turned out to be 10.7%.

On to `CCC(C)N(Cc1cccnc1)Cc1cc2c(cc1OC)OCO2` (stereo unspecified), for which the cytotoxicity at 10 µM was 3.17%.

Take `CN(C)CCN1C(=O)CCC12CCCN(C(=O)c1ccncc1F)C2` (stereo unspecified): the cytotoxicity at 10 µM is 3.06%.

Regarding `Cc1ccc(C2CN(Cc3cccc4[nH]ccc34)CCO2)nc1` (stereo unspecified), the cytotoxicity at 10 µM was -35.6%.

In the case of `O=C1NCCCC12CCN(c1nc3c(c(C(F)(F)F)n1)CCCC3)C2` (stereo unspecified), the cytotoxicity at 10 µM was -7.11%.

Consider `CC(C)OCC(=O)Nc1ccc(Oc2ccc3c(c2)OCO3)nc1`, for which the cytotoxicity at 10 µM is -13.1%.

With `CN(C)C(=O)CC1CC2(CCN(CC3CC3)CC2)c2cc(F)ccc21` (stereo unspecified), the cytotoxicity at 10 µM is 3.37%.

In the case of `COc1cccc(OCC2CCCN(C(=O)c3cnn(C)c3)C2)c1` (stereo unspecified), the cytotoxicity at 10 µM was -21.4%.

On to `O=C(CC1CC1)N1CCO[C@H]2[C@H](OCCCn3cccn3)CC[C@@H]21`, for which the cytotoxicity at 10 µM was determined as 6.23%.

Turning to `Cc1ccc(CNC(CN2CCN(C)CC2)c2ccccc2)cc1C` (stereo unspecified), the cytotoxicity at 10 µM was -7.49%.

On to `Cc1cccc(CN2CCC3(CCCN(Cc4cnn(C)c4)C3)C2=O)n1` (stereo unspecified), for which the cytotoxicity at 10 µM was 6.02%.

As for `CC(NCc1ccc(OCC(N)=O)cc1)c1ccc(Cl)c(Cl)c1` (stereo unspecified), the cytotoxicity at 10 µM was -5.25%.

In the case of `CCCN(c1ccccc1C(=O)O)S(=O)(=O)c1ccc2ccccc2c1`, the cytotoxicity at 10 µM is -2.32%.

On to `Cc1ccccc1NC(=O)CNC(C)COc1ccccc1` (stereo unspecified), for which the cytotoxicity at 10 µM was -0.264%.

Regarding `CC(=O)N1CCOC(c2nc(N(C)C)ncc2-c2cccc(F)c2)C1` (stereo unspecified), the cytotoxicity at 10 µM was -27.5%.

Turning to `CCc1c(C)nn(CCNC(=O)Cc2csc(C)n2)c1C`, the cytotoxicity at 10 µM turned out to be 0.129%.

In the case of `COc1ccc(C(=O)N2CCC(Nc3cccnn3)CC2)c(F)c1`, the cytotoxicity at 10 µM is -8.96%.

`CC(C)CC(C)N(C)C(=O)c1nc(S(C)(=O)=O)n2ccccc12` (stereo unspecified): the cytotoxicity at 10 µM was -9.24%.

On to `Cc1noc(C)c1CN1CCC2(CC1)NC(=O)CC2c1cnn(C)c1` (stereo unspecified), for which the cytotoxicity at 10 µM worked out at 5.64%.

For `CSCCC(Nc1nc(C)cc(C)n1)C(=O)NC1CCCC1` (stereo unspecified), the cytotoxicity at 10 µM is -4.87%.

Take `COCC(c1cccc(C(F)(F)F)c1)N(C)C(=O)c1cc(C)n[nH]1` (stereo unspecified): the cytotoxicity at 10 µM was -14.1%.

For the compound `Cc1nn(C)c(C)c1C1CCCN1CCCc1nc2ccccc2o1` (stereo unspecified), the cytotoxicity at 10 µM is -4.3%.

Take `CCCNC(=O)c1cc2c(s1)CCN2C(=O)c1ccccc1`: the cytotoxicity at 10 µM came out at 7.31%.

In the case of `CS(=O)(=O)N1Cc2nccn2CC(CNC(=O)c2cccnc2)C1` (stereo unspecified), the cytotoxicity at 10 µM was -143%.

In the case of `O=C(NCCCn1cnnc1)C1CCCN(C2CCCC2)C1` (stereo unspecified), the cytotoxicity at 10 µM is -0.121%.

For the compound `Clc1cccc(-n2cnnn2)c1N1CCCCC1`, the cytotoxicity at 10 µM came to 17.4%.

Regarding `O=C(O)c1cn(-c2ccccn2)c(=O)c2ccccc12`, the cytotoxicity at 10 µM amounted to 0.847%.

As for `CC(O)CN1CCC(CNCc2ccc(C(N)=O)cc2)CC1` (stereo unspecified), the cytotoxicity at 10 µM was -9.83%.

For the compound `COc1c(CNC2CCCc3ccccc32)c(C(C)C)nn1C` (stereo unspecified), the cytotoxicity at 10 µM is -2.9%.

For the compound `CC(C)c1nccn1CCC(=O)NCC(C)(O)c1ccco1` (stereo unspecified), the cytotoxicity at 10 µM amounted to 1.23%.

Regarding `Cc1cnn(CCNCc2cccnc2)c1`, the cytotoxicity at 10 µM is -0.265%.

Consider `COc1cc(C(C)=O)ccc1OCC(=O)N(Cc1ccsc1)C1CC1`, for which the cytotoxicity at 10 µM worked out at 1.88%.

Regarding `COc1ccc(CNCCn2c(C)nc3ccccc32)cc1O`, the cytotoxicity at 10 µM was -3.51%.

Consider `Cc1cccc(OCCC(=O)N(C)CC(C)C#N)c1C` (stereo unspecified), for which the cytotoxicity at 10 µM was -0.555%.

With `O[C@@H]1CC(CNCc2ccc(Cl)cc2)(COc2cccnc2)C[C@@H]1O` (stereo partly specified), the cytotoxicity at 10 µM is -2.23%.

As for `Cc1ccc([C@@H]2CN(S(=O)(=O)c3ccccc3)C[C@H]2N(C)C)cc1`, the cytotoxicity at 10 µM was -4.44%.

As to `CN1CC(C(=O)NCCc2ccc(F)c(Br)c2)CC1=O` (stereo unspecified), the cytotoxicity at 10 µM turned out to be 3.57%.

For `CC(=O)NCC(=O)Nc1cc(C)n(-c2ccc(Cl)cc2Cl)n1`, the cytotoxicity at 10 µM was -140%.

As for `CN(CCc1ccccn1)C(=O)CCC1CCCN(S(C)(=O)=O)C1` (stereo unspecified), the cytotoxicity at 10 µM amounted to 4.77%.

In the case of `O=C(N1CCCC1)N1CCC[C@]2(C[C@@H](Oc3ncccc3F)CO2)C1`, the cytotoxicity at 10 µM was -0.269%.

With `C[C@@H]1CN(Cc2ccncc2)C[C@@]1(O)C1CC1`, the cytotoxicity at 10 µM was -5.08%.

Take `CC(C)NC(=O)Nc1ccc(CNCc2cccc(C#N)c2)cc1`: the cytotoxicity at 10 µM is -7.15%.

Turning to `CS(=O)(=O)NCc1cc2n(n1)CCCN(Cc1ccc(Cl)s1)C2`, the cytotoxicity at 10 µM amounted to 2.81%.

For `Cn1c(-c2ccc(F)cc2)cn2cc(C(=O)N3CC[C@@H](O)C3)nc2c1=O`, the cytotoxicity at 10 µM was 11.1%.

For the compound `c1cncc(-c2ncnc3c2CCN(Cc2cccs2)CC3)c1`, the cytotoxicity at 10 µM worked out at 19.9%.

Consider `COc1ccc(CN2CCCC(n3cccn3)C2)c(Cl)c1OC` (stereo unspecified), for which the cytotoxicity at 10 µM turned out to be 4.48%.

On to `CCC(C)N(Cc1c[nH]c(C)n1)Cc1ccccc1Cl` (stereo unspecified), for which the cytotoxicity at 10 µM stood at 24.2%.

Turning to `COCC(=O)NC1CC2(CCN(CC3CC3)CC2)Oc2ccccc21` (stereo unspecified), the cytotoxicity at 10 µM was -2.6%.

Take `CCn1cc(NC(=O)CN2C(=O)CC(C)(C)c3ccccc32)cn1`: the cytotoxicity at 10 µM is -1.7%.

With `Cn1ccnc1CN1CCC2(CC1)CN(c1ccccn1)CCO2`, the cytotoxicity at 10 µM is -0.335%.

On to `Cc1ccc(-c2ncc(CN3CCN(C(=O)N(C)C)CC3)s2)o1`, for which the cytotoxicity at 10 µM is -3.25%.

Take `CCC1c2ccccc2CCN1C(=O)c1ccc(OC)nn1` (stereo unspecified): the cytotoxicity at 10 µM is -12.8%.

Turning to `CCC(CO)N(Cc1cccs1)C(=O)Cc1ccncc1` (stereo unspecified), the cytotoxicity at 10 µM is -9.67%.

`O=C(c1cc(CC2(NCC3CCCCC3)COC2)no1)N1CCCCC1`: the cytotoxicity at 10 µM came out at 5.35%.

Turning to `COCCOCCNS(=O)(=O)C1CS(=O)(=O)c2ccccc21` (stereo unspecified), the cytotoxicity at 10 µM is -15.3%.

For the compound `COc1ncccc1CNCc1c(C)nn(C)c1N(C)C`, the cytotoxicity at 10 µM is -7.62%.

Regarding `CC(C)N(C(=O)Cn1nnnc1CCc1ccccc1)C(C)C`, the cytotoxicity at 10 µM stood at 7.1%.

Take `Cc1ccsc1-c1cc(C(=O)O)cc(S(=O)(=O)NCc2ccccn2)c1`: the cytotoxicity at 10 µM was -63.8%.

For the compound `O=C(C1CC1)N1C[C@@H](F)[C@@H](OCc2nc3cc(F)ccc3[nH]2)C1`, the cytotoxicity at 10 µM is -6.92%.

For `c1cnc2c(c1)cc([C@H]1CCCO1)n2CCN1CCOCC1`, the cytotoxicity at 10 µM was -11.3%.
